Drawing on ChEMBL document CHEMBL1938335, “2-(4-Methylsulfonylaminophenyl) propanamide TRPV1 antagonists: Structure-activity relationships in the B and C-regions” (Bioorg Med Chem, 2012), this text covers EC50 and Ki for 45 compounds.

In assay [1] the target is T1, Transient receptor potential cation channel subfamily V member 1 (Rattus norvegicus, UniProt O35433). Kind of assay: Agonist activity at rat TRPV1 expressed in CHO cells by 45Ca2+ uptake assay. Format: functional, cell-based.
The target of assay [2] is T1, Transient receptor potential cation channel subfamily V member 1. Kind of assay: Antagonist activity at rat TRPV1 expressed in CHO cells by 45Ca2+ uptake assay.
For assay [3] the target is unchanged. Kind of assay: Displacement of [3H]RTX from rat TRPV1 expressed in CHO cells. Format: cell-based. The gist of the method: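 Competitive binding against [3H]RTX on rat TRPV1 heterologously expressed in CHO cells. Affinity reported as Ki (nM). Values are mean ± SEM from 3 or more experiments.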
(In a radioligand displacement assay an active substance lowers the binding of a labelled ligand.)

Each structure is given as a SMILES string.

T1 sequence (O35433 whole entry): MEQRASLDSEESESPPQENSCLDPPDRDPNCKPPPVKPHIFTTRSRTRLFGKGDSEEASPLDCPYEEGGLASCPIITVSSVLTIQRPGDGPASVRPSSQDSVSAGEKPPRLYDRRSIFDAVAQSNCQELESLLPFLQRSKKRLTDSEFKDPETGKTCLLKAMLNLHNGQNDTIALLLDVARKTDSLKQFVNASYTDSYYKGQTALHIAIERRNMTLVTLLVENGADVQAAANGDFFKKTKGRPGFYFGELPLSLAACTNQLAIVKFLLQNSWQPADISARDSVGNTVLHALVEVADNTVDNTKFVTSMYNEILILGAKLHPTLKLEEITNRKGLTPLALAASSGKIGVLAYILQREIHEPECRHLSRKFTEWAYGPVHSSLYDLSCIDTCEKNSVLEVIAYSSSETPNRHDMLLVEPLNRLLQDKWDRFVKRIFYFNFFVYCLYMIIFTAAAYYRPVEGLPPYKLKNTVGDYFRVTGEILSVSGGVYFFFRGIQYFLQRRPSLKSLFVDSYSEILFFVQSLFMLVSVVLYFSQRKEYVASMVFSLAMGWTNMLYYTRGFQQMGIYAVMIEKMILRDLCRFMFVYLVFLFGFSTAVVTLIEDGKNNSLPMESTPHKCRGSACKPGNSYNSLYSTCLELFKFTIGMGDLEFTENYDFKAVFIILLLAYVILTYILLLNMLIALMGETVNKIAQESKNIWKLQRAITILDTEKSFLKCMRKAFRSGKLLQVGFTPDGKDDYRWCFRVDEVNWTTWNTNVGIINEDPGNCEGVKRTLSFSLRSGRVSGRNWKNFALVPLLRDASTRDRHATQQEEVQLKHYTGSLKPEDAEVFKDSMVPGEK

In the case of `Cc1ccc(/C=C/CNC(=O)C(C)c2ccc(NS(C)(=O)=O)c(F)c2)cc1C` (centres undefined), the EC50 entry in assay [1] is “Not Active”.
In the case of `Cc1ccc(C(CCNC(=O)C(C)c2ccc(NS(C)(=O)=O)c(F)c2)c2ccc(C)cc2)cc1` (centres undefined), in assay [1], the EC50 entry was “Not Active”. Moreover, the Ki (in general, the dissociation constant of the complex between target and ligand, obtained from inhibition or displacement) in assay [2] is 0.0321 µM; in assay [3] (read-out: Ki) it was 0.096 µM.
As to `CC(C(=O)NCCC(c1ccccc1)c1ccccc1)c1ccc(NS(C)(=O)=O)c(F)c1` (centres undefined), in assay [1], the EC50 entry is reported as “Not Active”. In assay [3] (read-out: Ki), the inhibitory constant (Ki) is 0.13 µM.
Regarding `CC(NC(=O)CCc1ccc(C(C)(C)C)cc1)c1ccc(NS(C)(=O)=O)c(F)c1` (centres undefined), the EC50 result in assay [1] is reported as “Not Active”.
For the compound `CC(C)(C)c1ccc(CNC(=O)C2(c3ccc(NS(C)(=O)=O)c(F)c3)CC2)cc1`, the EC50 result in assay [1] is reported as “Not Active”. For the same compound, the inhibition constant Ki entry in assay [3] (cho) is listed as “Not Active”.
As to `COc1ccc(CNC(=O)C(C)c2ccc(NS(C)(=O)=O)c(F)c2)cc1` (centres undefined), the EC50 entry in assay [1] was “Not Active”. In addition, the values for the Ki in assay [2] and in assay [3] (read-out: Ki) were 5.35 µM and 7.8 µM, respectively.
Take `CC(C(=O)NC/C=C/c1ccc(Cl)cc1)c1ccc(NS(C)(=O)=O)c(F)c1` (centres undefined): the EC50 result in assay [1] is “Not Active”.
In the case of `CC(C(=O)NCc1ccc(I)cc1)c1ccc(NS(C)(=O)=O)c(F)c1` (centres undefined), in assay [1], the EC50 entry is “Not Active”. For the same compound, the inhibition constant Ki in assay [2] was determined as 0.107 µM; in assay [3] (read-out: Ki) it was 0.502 µM.
Taken in the same sequence, the figures for `CC(C(=O)NCc1ccc(C(C)(C)C)cc1C#N)c1ccc(NS(C)(=O)=O)c(F)c1` (centres undefined) were “Not Active”, 0.04 µM and 0.044 µM.
As to `Cc1ccc(C(=CCNC(=O)C(C)c2ccc(NS(C)(=O)=O)c(F)c2)c2ccc(C)cc2)cc1` (centres undefined), the EC50 entry in assay [1] is given as “Not Active”. In assay [3] (read-out: Ki), the Ki came out at 0.0309 µM.
Turning to `CC(C(=O)NCC=C1c2ccccc2C=Cc2ccccc21)c1ccc(NS(C)(=O)=O)c(F)c1` (centres undefined), the EC50 entry in assay [1] was “Not Active”. The results for the Ki in assay [2] and in assay [3] (read-out: Ki) were 0.163 µM and 0.117 µM, respectively.
Take `CC(C(=O)NCc1ccc(C2CCCCC2)cc1)c1ccc(NS(C)(=O)=O)c(F)c1` (centres undefined): the EC50 result in assay [1] is on record as “Not Active”. Moreover, the inhibition constant (Ki) was 0.043 µM in assay [2] and 0.138 µM in assay [3] (read-out: Ki).
On to `CC(C)(C)c1ccc(CNC(=O)C(C)(C)c2ccc(NS(C)(=O)=O)cc2)cc1`, for which, in assay [1], the EC50 entry is on record as “Not Active”. In addition, the inhibition constant (Ki) in assay [3] (read-out: Ki) was 0.43 µM.
Consider `CC(C)(C)c1ccc(CNC(=O)C(C)(C)c2ccc(NS(C)(=O)=O)c(F)c2)cc1`, for which the EC50 entry in assay [1] was “Not Active”.
As for `CC(C(=O)NCc1ccc(C2CCCC2)cc1)c1ccc(NS(C)(=O)=O)c(F)c1` (centres undefined), in assay [1], the EC50 entry is recorded as “Not Active”. The figures for the Ki in assay [2] and in assay [3] (read-out: Ki) were 0.0208 µM and 0.093 µM, respectively.
For `CC(C(=O)NCc1ccc(-c2ccccc2)cc1)c1ccc(NS(C)(=O)=O)c(F)c1` (centres undefined), the EC50 result in assay [1] is “Not Active”.
Turning to `CC(C(=O)NCc1ccc(C2CC2)cc1)c1ccc(NS(C)(=O)=O)c(F)c1` (centres undefined), the EC50 result in assay [1] was “Not Active”. Further, the inhibition constant Ki in assay [2] worked out at 0.0555 µM; in assay [3] (read-out: Ki) it was 0.411 µM.
As for `CC(C(=O)NCc1ccc(Cl)cc1)c1ccc(NS(C)(=O)=O)c(F)c1` (centres undefined), the EC50 entry in assay [1] was “Not Active”.
As for `CC(NC(=O)/C=C/c1ccc(C(C)(C)C)cc1)c1ccc(NS(C)(=O)=O)c(F)c1` (centres undefined), in assay [1], the EC50 result was “Not Active”.
As for `CC(C(=O)NCc1ccc(Br)cc1)c1ccc(NS(C)(=O)=O)c(F)c1` (centres undefined), in assay [1], the EC50 result is reported as “Not Active”. Also, the values for the inhibitory constant (Ki) in assay [2] and in assay [3] (read-out: Ki) were 0.25 µM and 0.412 µM, respectively.
In the case of `COc1cc(C2(C(=O)NCc3ccc(C(C)(C)C)cc3)CC2)ccc1NS(C)(=O)=O`, the EC50 entry in assay [1] is “Not Active”.
With `CC(C(=O)NCC=C(c1ccc(F)cc1)c1ccc(F)cc1)c1ccc(NS(C)(=O)=O)c(F)c1` (centres undefined), in assay [1], the EC50 entry is reported as “Not Active”.
For `CC(C(=O)NCc1ccc(C(F)(F)F)cc1)c1ccc(NS(C)(=O)=O)c(F)c1` (centres undefined), the EC50 entry in assay [1] is “Not Active”.
With `CC(C(=O)NCCN(c1ccccc1)c1ccccc1)c1ccc(NS(C)(=O)=O)c(F)c1` (centres undefined), the EC50 entry in assay [1] is given as “Not Active”. Further, the inhibition constant (Ki) in assay [2] came to 0.047 µM; in assay [3] (read-out: Ki), 0.115 µM.
Regarding `CC(C(=O)NC(c1ccccc1)c1ccccc1)c1ccc(NS(C)(=O)=O)c(F)c1` (centres undefined), in assay [1], the EC50 entry is listed as “Not Active”.
Regarding `Cc1ccc(C(CCNC(=O)C(C)c2ccc(NS(C)(=O)=O)c(F)c2)c2ccc(F)cc2)cc1` (centres undefined), the EC50 entry in assay [1] is “Not Active”. For the same compound, the values for the Ki in assay [2] and in assay [3] (read-out: Ki) were 0.031 µM and 0.121 µM, respectively.
`CC(C)c1ccc(CNC(=O)C(C)c2ccc(NS(C)(=O)=O)c(F)c2)cc1` (centres undefined): the EC50 result in assay [1] is given as “Not Active”.
`COc1cc(C(C)(C)C(=O)NCc2ccc(C(C)(C)C)cc2)ccc1NS(C)(=O)=O`: in assay [1], the EC50 result is reported as “Not Active”. For the same compound, the Ki in assay [2] turned out to be 0.707 µM; in assay [3] (read-out: Ki), 0.414 µM.
With `CC(C(=O)NC1CCCc2ccccc21)c1ccc(NS(C)(=O)=O)c(F)c1` (centres undefined), the EC50 result in assay [1] is “Not Active”.
Regarding `CC(C(=O)NCC(c1ccccc1)c1ccccc1)c1ccc(NS(C)(=O)=O)c(F)c1` (centres undefined), the EC50 entry in assay [1] is “Not Active”.
On to `Cc1ccc(CCCNC(=O)[C@@H](C)c2ccc(NS(C)(=O)=O)c(F)c2)cc1C`, for which the EC50 result in assay [1] was “Not Active”. In assay [3] (read-out: Ki), the Ki was determined as 0.257 µM.
On to `CC(C(=O)NCC=C(c1ccc(Cl)cc1)c1ccc(Cl)cc1)c1ccc(NS(C)(=O)=O)c(F)c1` (centres undefined), for which the EC50 entry in assay [1] was “Not Active”. Moreover, the Ki in assay [2] stood at 0.0245 µM; in assay [3] (read-out: Ki), 0.0296 µM.
For the compound `Cc1ccc(CCCNC(=O)[C@H](C)c2ccc(NS(C)(=O)=O)c(F)c2)cc1C`, in assay [1], the EC50 result was “Not Active”.
With `CC(C(=O)NCc1ccc(C(C)(C)C)cc1Br)c1ccc(NS(C)(=O)=O)c(F)c1` (centres undefined), in assay [1], the EC50 result was “Not Active”. For the same compound, the Ki in assay [2] is 0.0127 µM; in assay [3] (read-out: Ki), 0.047 µM.
On to `CC(C(=O)NCCc1ccc(C(C)(C)C)cc1)c1ccc(NS(C)(=O)=O)c(F)c1` (centres undefined), for which the EC50 result in assay [1] is “Not Active”.
Regarding `CC(C(=O)NCCC(c1ccc(F)cc1)c1ccc(F)cc1)c1ccc(NS(C)(=O)=O)c(F)c1` (centres undefined), the EC50 entry in assay [1] is on record as “Not Active”. In addition, the inhibition constant (Ki) in assay [2] stood at 0.0248 µM; in assay [3] (read-out: Ki) it was 0.079 µM.
Turning to `Cc1ccc(CNC(=O)C(C)c2ccc(NS(C)(=O)=O)c(F)c2)cc1` (centres undefined), the EC50 result in assay [1] is “Not Active”. The Ki in assay [2] amounted to 0.93 µM; in assay [3] (read-out: Ki), 3.1 µM.
Taken in the same sequence, the figures for `Cc1ccc(CCCNC(=O)C(C)c2ccc(NS(C)(=O)=O)c(F)c2)cc1C` (racemic) were “Not Active”, 0.097 µM and 0.413 µM.
Regarding `CC(C(=O)NCc1ccc(C2C=CCC2)cc1)c1ccc(NS(C)(=O)=O)c(F)c1` (centres undefined), in assay [1], the EC50 entry was “Not Active”. The figures for the Ki in assay [2] and in assay [3] (read-out: Ki) were 0.015 µM and 0.162 µM, respectively.
Consider `CC(NC(=O)Cc1ccc(C(C)(C)C)cc1)c1ccc(NS(C)(=O)=O)c(F)c1` (centres undefined), for which the EC50 result in assay [1] is on record as “Not Active”. Further, the inhibition constant (Ki) in assay [3] (read-out: Ki) was 2.1 µM.
On to `CC(C(=O)NCc1ccc(Cl)c(Cl)c1)c1ccc(NS(C)(=O)=O)c(F)c1` (centres undefined), for which, in assay [1], the EC50 entry is reported as “Not Active”.
As for `CC(C)(C)c1ccc(CNC(=O)C2(c3ccc(NS(C)(=O)=O)cc3)CC2)cc1`, in assay [1], the EC50 result is “Not Active”.
For the compound `CC(C(=O)NCC=C1c2ccccc2CCc2ccccc21)c1ccc(NS(C)(=O)=O)c(F)c1` (centres undefined), in assay [1], the EC50 entry is on record as “Not Active”.
`CC(C(=O)NOCc1ccccc1)c1ccc(NS(C)(=O)=O)c(F)c1` (centres undefined): in assay [1], the EC50 entry is “Not Active”.
In the case of `CC(C(=O)NCC1CC1(c1ccccc1)c1ccccc1)c1ccc(NS(C)(=O)=O)c(F)c1` (centres undefined), the EC50 result in assay [1] is given as “Not Active”. For the same compound, the Ki in assay [2] stood at 0.148 µM; in assay [3] (read-out: Ki), 0.188 µM.
